Laboratory results: publication PMC7825275 (Cancer chemotherapy and pharmacology, 2019)

How the values were obtained:
[1] = system: advanced solid malignancies; experiment: Tumor response by RECIST 1.0, veliparib with carboplatin and paclitaxel; assay type: in vivo, human
How it was run: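 Tumor response followed RECIST 1.0 on CT or MRI. Scans were done every 2 cycles; for the first 46 subjects, the first scan was after cycle 3 and then every 2 cycles. Oral veliparib was given twice daily on days 1–7, with IV carboplatin/paclitaxel, in 21-day cycles, up to 6 cycles recommended.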

[2] = Veliparib plasma pharmacokinetics; assay type: in vivo, human
[3] = Reported veliparib half-life; assay type: in vivo, human; settings: for a 6.1 h half-life
[4] = system: patients; settings: with topotecan 0.6 mg on days 1-5; profound myelosuppression; cited from earlier work
[5] = system: previously untreated non-small cell lung cancer; settings: with carboplatin (AUC=6) plus paclitaxel (200 mg/m^2), Japanese patients; cited from earlier work
[6] = system: patients; settings: out of 35 patients enrolled, with oral daily cyclophosphamide; cited from earlier work
[7] = Adenoid cystic of lung, 1 evaluable, with carboplatin and paclitaxel
[8] = Adrenalcortical carcinoma, 1 evaluable, with carboplatin and paclitaxel
[9] = All Patients, 67 evaluable, with carboplatin and paclitaxel
[10] = Ampulla of Vater, 1 evaluable, with carboplatin and paclitaxel
[11] = Bladder, 6 evaluable, with carboplatin and paclitaxel
[12] = Breast, 13 evaluable, with carboplatin and paclitaxel
[13] = Carcinoma of unknown origin, 3 evaluable, with carboplatin and paclitaxel
[14] = Cervix, 1 evaluable, with carboplatin and paclitaxel
[15] = Cholangiocarcinoma, 2 evaluable, with carboplatin and paclitaxel
[16] = Esophageal, 2 evaluable, with carboplatin and paclitaxel
[17] = Head & Neck, 8 evaluable, with carboplatin and paclitaxel
[18] = Level 1: veliparib 10 mg BID, carboplatin AUC 6, paclitaxel 150 mg/m^2, 5 evaluable
[19] = Level 4: veliparib 40 mg BID, carboplatin AUC 6, paclitaxel 175 mg/m^2, 3 evaluable
[20] = Level 5: veliparib 40 mg BID, carboplatin AUC 6, paclitaxel 200 mg/m^2, 12 evaluable
[21] = Level 7B: veliparib 100 mg BID, carboplatin AUC 6, paclitaxel 200 mg/m^2, 14 evaluable
[22] = Level 8: veliparib 120 mg BID, carboplatin AUC 6, paclitaxel 200 mg/m^2, 8 evaluable
[23] = Lung, 16 evaluable, with carboplatin and paclitaxel
[24] = Melanoma, 9 evaluable, with carboplatin and paclitaxel
[25] = Myxoid chondrosarcoma, 1 evaluable, with carboplatin and paclitaxel
[26] = Prostate, 1 evaluable, with carboplatin and paclitaxel
[27] = Stomach, 1 evaluable, with carboplatin and paclitaxel
[28] = Uterine, 1 evaluable, with carboplatin and paclitaxel
[29] = patients, oral veliparib 10-120 mg BID

For `C[C@]1(c2nc3c(C(N)=O)cccc3[nH]2)CCCN1` [veliparib], the CR [1, 7] was 0, the ORR [1, 7] was 0/1 (0%) and the PD [1, 7] was 0. The PR [1, 7] was 0, the CR [1, 8] was 0 and the ORR [1, 8] was 0/1 (0%). For the same molecule, the PD [1, 8] was 1, the PR [1, 8] was 0 and the CR [1, 9] was 5. For the same molecule, the ORR [1, 9] was 27/67 (40%), the PD [1, 9] was 8 and the CR [1, 10] was 0. The ORR [1, 10] was 0/1 (0%), the PD [1, 10] was 0 and the PR [1, 10] was 0. For the same molecule, the CR [1, 11] was 1, the ORR [1, 11] was 3/6 (50%) and the PD [1, 11] was 1. The PR [1, 11] was 2, the CR [1, 12] was 3 and the ORR [1, 12] was 9/13 (69%). The PD [1, 12] was 2, the PR [1, 12] was 6 and the CR [1, 13] was 0. The ORR [1, 13] was 1/3 (33%), the PD [1, 13] was 0 and the PR [1, 13] was 1. For the same molecule, the CR [1, 14] was 0, the ORR [1, 14] was 0/1 (0%) and the PD [1, 14] was 1. The PR [1, 14] was 0, the CR [1, 15] was 0 and the ORR [1, 15] was 0/2 (0%). It also gave a PD [1, 15] of 0, a PR [1, 15] of 0 and a CR [1, 16] of 0. The ORR [1, 16] was 0/2 (0%), the PD [1, 16] was 0 and the PR [1, 16] was 0. For the same molecule, the CR [1, 17] was 0, the ORR [1, 17] was 3/8 (38%) and the PD [1, 17] was 0. For the same molecule, the PR [1, 17] was 3, the CR [1, 18] was 0 and the ORR [1, 18] was 2/5 (40%). For the same molecule, the PD [1, 18] was 1, the PR [1, 18] was 2 and the CR [1, 19] was 0. For the same molecule, the ORR [1, 19] was 1/3 (33%), the PD [1, 19] was 0 and the PR [1, 19] was 1. For the same molecule, the CR [1, 20] was 2, the ORR [1, 20] was 6/12 (50%) and the PD [1, 20] was 1. For the same molecule, the PR [1, 20] was 4, the CR [1, 21] was 0 and the ORR [1, 21] was 3/14 (21%). For the same molecule, the PD [1, 21] was 3, the PR [1, 21] was 3 and the CR [1, 22] was 0. For the same molecule, the ORR [1, 22] was 4/8 (50%), the PD [1, 22] was 1 and the PR [1, 22] was 4. The CR [1, 23] was 1, the ORR [1, 23] was 7/16 (44%) and the PD [1, 23] was 2. The PR [1, 23] was 6, the CR [1, 24] was 0 and the ORR [1, 24] was 1/9 (11%). For the same molecule, the PD [1, 24] was 1, the PR [1, 24] was 1 and the CR [1, 25] was 0. For the same molecule, the ORR [1, 25] was 0/1 (0%), the PD [1, 25] was 0 and the PR [1, 25] was 0. The CR [1, 26] was 0, the ORR [1, 26] was 1/1 (100%) and the PD [1, 26] was 0. For the same molecule, the PR [1, 26] was 1, the CR [1, 27] was 0 and the ORR [1, 27] was 1/1 (100%). The PD [1, 27] was 0, the PR [1, 27] was 1 and the CR [1, 28] was 0. For the same molecule, the ORR [1, 28] was 1/1 (100%), the PD [1, 28] was 0 and the PR [1, 28] was 1. For the same molecule, the “AUC on day 3 in the presence of carboplatin and paclitaxel (AUC0-12) vs day 1 veliparib alone (AUC0-inf)” value ([2]; P=0.049 by exact Wilcoxon) was “barely significantly lower than expected”, the “Cmax in the absence vs presence of carboplatin and paclitaxel” value ([2]; day 1 vs day 3) was “similar” and the “expected accumulation ratio by day 3 based on observed half-life” value ([2]; for a 5.1 h half-life, not observed for Cmax nor AUC) was 1.20. For the same molecule, the half-life ([2]; human, plasma, po) was 5.1 h, the apparent clearance [2, 29] was 27.5 L/h and the exposure versus dose [2, 29] was “increase linearly with dose”. For the same molecule, the “expected accumulation ratio by day 3 based on reported half-life” value [3] was 1.34, the “MTD, veliparib dose” value [4] was 10 mg bid and the “MTD, veliparib dose” value [5] was 120 mg. The partial responses [6] was “seven”.
